From article PMC3640342 (Pharmaceutical research, 2013)
In brackets after ≈: the same amount, converted by molar mass. Several values for one entry are separate records, joined by “and”; a condition that tells them apart may be missing. Equal values may be shown once. Read-outs that look alike come from different tables or passages of the source.

Columns and labels:
mouse liver microsomes = assay: Hepatic microsomal stability, mouse; assay type: in vitro ADME; details: 1 μM; for t1/2: NADPH
Procedure, shortened: (§1)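 Liver microsomes from mouse, rat or human (~0.5 mg/mL final) were incubated at 37°C with test compound at 1 μM final (0.6% ACN, 0.01% DMSO) in PBS pH 7.4 ± 0.05% PS80, with 1 mM NADPH or PBS.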

[1] = test system: PrP^Sc levels in ScN2a-cl3 cells; assay: cells; assay type: cell-based, mouse
MDCK-MDR1 cells = assay: Bidirectional MDCK-MDR1 cell permeability; assay type: in vitro ADME, canine; details: for Papp (A−B) / Papp (B−A): 10 μM, pH 7.4; for Efflux ratio: MDCK-MDR1 cells
human liver microsomes = assay: Hepatic microsomal stability, human; assay type: in vitro ADME; details: 1 μM; for t1/2: NADPH
Procedure, shortened: as §1

rat liver microsomes = assay: Hepatic microsomal stability, rat; assay type: in vitro ADME; details: 1 μM; for t1/2: NADPH
Procedure, shortened: as §1

Media solubility = assay type: physicochemical; details: media used in the cell-based assays, 10% FBS
[2] = Solubility at pH 2, pH 7.4 and in FaSSIF; assay type: physicochemical; details: for Solubility pH 7.4: pH 7.4 (phosphate) buffer
[3] = 3-day multidose PK in liquid diet; assay type: in vivo, FVB mice; details: for Brain concentration (C3-day) / Brain and plasma concentrations (C3-day): 3 days in liquid diet
[4] = Single-dose oral PK at 40 mg/kg; assay type: in vivo, FVB mice; details: single 40 mg/kg oral dose, ranking among 27 2-AMTs and Compd B
[5] = Hepatic microsomal stability, mouse; assay type: in vitro ADME; details: mouse, mouse liver microsomes, pH 7.4
Procedure, shortened: as §1

[6] = Single-dose oral gavage PK at 10 mg/kg; assay type: in vivo, FVB mice
Procedure, shortened: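 Female FVB mice (~25 g) were dosed at 10 mg/kg by oral gavage in 20% propylene glycol, 5% ethanol, 5% labrosol and 70% PEG400. Two mice per time point were killed by CO2 at 0.25, 0.5, 1, 2, 4, 6 and 24 h. Heparinized plasma and brain (diluted five-fold in water, homogenized) were assayed by LC/MS/MS.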

[7] = Single-dose IV PK at 1 mg/kg; assay type: in vivo, FVB mice; details: female, FVB, mouse, plasma, iv, 1 mg/kg
Procedure, shortened: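 Female FVB mice (~25 g) received 1 mg/kg by tail-vein injection in 10% DMSO in PEG400/water (1:1), 10% DMSO, or 10% ethanol in PEG400/water (1:1). Two mice per time point were killed by CO2 at 5 min and 0.25, 0.5, 1, 2, 4 and 6 h, and heparinized plasma was collected. After protein precipitation, samples were assayed by LC/MS/MS, and parameters came from noncompartmental sparse-sampling analysis.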

mouse plasma = details: 1 μM
[8] = Hepatic microsomal stability, human; assay type: in vitro ADME; details: human, human liver microsomes, pH 7.4
Procedure, shortened: as §1

[9] = mouse brain homogenate, 1 μM, corrected for dilution
FVB mice = assay: Drug tolerance / lethal toxicity on repeated dosing in liquid diet; assay type: in vivo
[10] = Hepatic microsomal stability, rat; assay type: in vitro ADME; details: rat, rat liver microsomes, pH 7.4
Procedure, shortened: as §1

[11] = cell-culture media with 10% FBS, 1 μM
[12] = female, FVB, mouse, brain, po, 10 mg/kg
[13] = female, FVB, mouse, plasma, po, 10 mg/kg

Cc1ccc(Nc2nc(-c3cc(-c4ccccc4)no3)cs2)nc1 [IND33]
% remaining after a 60-min incubation (mouse liver microsomes): 111%
EC50 [1]: 940 nM
Papp (A−B) (MDCK-MDR1 cells): 6.8e-06 cm/s
Papp (B−A) (MDCK-MDR1 cells): 8.3e-06 cm/s
Efflux ratio (MDCK-MDR1 cells): 1.2
% remaining after a 60-min incubation (human liver microsomes): 42%
% remaining after a 60-min incubation (rat liver microsomes): 73%
Solubility Media (Media solubility): 225 µM (≈ 75.2 µg/mL)
Solubility pH 7.4 ([2]; room temperature overnight): <1 μM
Brain concentration (C3-day) ([3]; 130 mg/kg dose): ~ 30 μM

Cc1ccc(Nc2nc(-c3ccncc3)cs2)nc1 [IND29]
EC50 [1]: 1570 nM

Cc1cccc(Nc2nc(-c3cc4ccccc4o3)cs2)n1 [IND22]
% remaining after a 60-min incubation (mouse liver microsomes): 40%
t1/2 (mouse liver microsomes): 49 min
EC50 [1]: 1460 nM
Papp (A−B) (MDCK-MDR1 cells): 9.5e-06 cm/s
Papp (B−A) (MDCK-MDR1 cells): 8.4e-06 cm/s
Efflux ratio (MDCK-MDR1 cells): 0.9
% remaining after a 60-min incubation (human liver microsomes): 99%
t1/2 (human liver microsomes): > 60 min
% remaining after a 60-min incubation (rat liver microsomes): 64%
t1/2 (rat liver microsomes): > 60 min
Solubility Media (Media solubility): 20 µM (≈ 6.15 µg/mL)
Solubility pH 7.4 ([2]; room temperature overnight): <1 μM

Cc1ccnc(Nc2nc(-c3ccc(OC(F)(F)F)cc3)cs2)c1 [IND78]
EC50 [1]: > 32000 nM

c1ccc2cc(Nc3nc(-c4cc5ccccc5o4)cs3)ncc2c1 [IND91]
EC50 [1]: 920 nM
Brain and plasma concentrations (C3-day) ([3]; 40, 80, 130 and 210 mg/kg/day): ≤ 1 µM

Cc1ccnc(Nc2nc(-c3ccncc3)cs2)c1 [IND52]
% remaining after a 60-min incubation (mouse liver microsomes): 0%
EC50 [1]: 4950 nM
Papp (A−B) (MDCK-MDR1 cells): 3.62e-05 cm/s
Papp (B−A) (MDCK-MDR1 cells): 4.87e-05 cm/s
Efflux ratio (MDCK-MDR1 cells): 1.3
% remaining after a 60-min incubation (human liver microsomes): 30%
% remaining after a 60-min incubation (rat liver microsomes): 8%
Solubility Media (Media solubility): 76 µM (≈ 20.4 µg/mL)
Solubility FaSSIF ([2]; fasted-state simulated intestinal fluid): 2 µM (≈ 0.537 µg/mL)
Solubility pH 2.0 ([2]; pH 2 (HCl) buffer, room temperature overnight): 215 μM
Solubility pH 7.4 ([2]; room temperature overnight): 1 μM
Brain concentration (C3-day) ([3]; 40 mg/kg dose): no measurable brain concentrations

Cc1ccnc(Nc2nc(-c3ccc(O)cc3)cs2)c1 [IND49]
AUClast values, brain and plasma [4]: lowest AUClast values
EC50 [1]: > 10000 nM

CC(=O)CC(c1ccccc1)c1c(O)c2ccccc2oc1=O (stereo not shown) [Warfarin]
Unbound (%) (human plasma; human, plasma, pH 7.4): 0.68±0.0023%

Cc1ccc(Nc2nc(-c3ccc(OC(F)(F)F)cc3)cs2)nc1 [IND26]
EC50 [1]: > 10000 nM

COc1ccc(-c2csc(Nc3cc4ccccc4cn3)n2)cc1OC [IND46]
% remaining after a 60-min incubation (mouse liver microsomes): 58%
% remaining after a 60-min incubation (human liver microsomes): 83%
% remaining after a 60-min incubation (rat liver microsomes): 61%
Solubility Media (Media solubility): 174 µM (≈ 63.2 µg/mL)
Solubility pH 7.4 ([2]; room temperature overnight): <1 μM

COc1ccc(-c2csc(Nc3cc(C)ccn3)n2)cc1OC [IND42]
EC50 [1]: 1000 nM

COc1ccc(-c2csc(Nc3ccc(C)cn3)n2)c(OC)c1 [IND74]
EC50 [1]: 3130 nM

C(=N\Nc1ccc(-c2cnco2)cc1)/c1ccncc1 [Compd B, (E)-5-(4-(2-(pyridin-4-ylmethylene)hydrazinyl)phenyl)oxazole, reference compound]
half-life at 1 μM [5]: 30 min
remaining at 1 h, 1 μM [5]: 29%
t1/2 (mouse liver microsomes): rapidly metabolized
%F (absolute oral bioavailability) ([6]; PO 10 mg/kg vs IV 1 mg/kg, plasma): 24.8%
Brain/Plasma AUClast Ratio ([6]; PO 10 mg/kg, 10 mg/kg): 0.51
AUC(0-t) [6, 12]: 1.06 ± 0.1 µM·h
Cmax [6, 12]: 460 ± 160 nM
tmax [6, 12]: 2 h
AUC(0-t) [6, 13]: 2.06 ± 0.06 µM·h
Cmax [6, 13]: 830 ± 380 nM
half-life [6, 13]: 60.6 min
tmax [6, 13]: 0.5 h
Vd [7]: 1.53 L/kg
clearance [7]: 76 mL/min/kg
EC50 ([1]; Mus musculus, 120 h): 250 nM
Unbound (%) (mouse plasma): 9% and 9.06±2.31%
t1/2 (human liver microsomes): relatively stable
half-life at 1 μM [8]: > 60 min
remaining at 1 h, 1 μM [8]: 68%
Unbound (%) [9]: 11% and 11.4±2.89%
Unbound (%) (human plasma; human plasma, 1 μM): 2.1% and 2.10±1.11%
Deaths (FVB mice; 150 mg/kg/day for 8 days in liquid diet): two of four mice
Lethal toxicity (FVB mice; 25, 50, and 100 mg/kg/day in liquid diet): none showed lethal toxicity
t1/2 (rat liver microsomes): relatively stable
half-life at 1 μM [10]: > 60 min
remaining at 1 h, 1 μM [10]: 77%
Unbound (%) [11]: 37% and 36.5±3.30%
AUC/EC50 ratios in brain and plasma, total concentration ([3]; 100 mg/kg/day for 3 days, AUC = C3-day × τ): greater than 100
Brain and plasma concentrations (C3-day) ([3]; 25 and 50 mg/kg/day): below the level of quantification

COc1ccc(-c2csc(Nc3ccc4ccccc4n3)n2)cc1OC [IND47]
% remaining after a 60-min incubation (mouse liver microsomes): 56%
EC50 [1]: 430 nM
Papp (A−B) (MDCK-MDR1 cells): 9.2e-06 cm/s
Papp (B−A) (MDCK-MDR1 cells): 8.9e-06 cm/s
Efflux ratio (MDCK-MDR1 cells): 1
% remaining after a 60-min incubation (human liver microsomes): 113%
% remaining after a 60-min incubation (rat liver microsomes): 50%
Solubility Media (Media solubility): 52 µM (≈ 18.9 µg/mL)
Solubility pH 7.4 ([2]; room temperature overnight): <1 μM
Brain and plasma concentrations (C3-day) ([3]; 40, 80, 130 and 210 mg/kg/day): ≤ 1 µM

Cc1ccc(Nc2nc(-c3ccc(-c4ccccn4)s3)cs2)nc1 [IND76]
EC50 [1]: 1230 nM

Cc1ccc(Nc2nc(-c3c(-c4ccccc4)noc3C)cs2)nc1 [IND36]
EC50 [1]: > 32000 nM

COc1ccc(-c2csc(Nc3cnccn3)n2)cc1OC [IND82]
EC50 [1]: 15600 nM

Cc1ccnc(Nc2nc(-c3ccc4c(c3)OCCO4)cs2)c1 [IND57]
EC50 [1]: > 10000 nM

Cc1ccnc(Nc2nc(-c3ccccc3O)cs2)c1 [IND48]
AUClast values, brain and plasma [4]: lowest AUClast values
EC50 [1]: > 10000 nM

Cc1ccnc(Nc2nc(-c3cc(-c4ccc(Cl)cc4)no3)cs2)c1 [IND64]
EC50 [1]: 850 nM

COc1ccc(-c2csc(Nc3cc4ccccc4cn3)n2)cc1 [IND86]
EC50 [1]: 340 nM

c1ccc2cc(Nc3nc(-c4ccncc4)cs3)ncc2c1 [IND85]
% remaining after a 60-min incubation (mouse liver microsomes): 6%
EC50 [1]: 310 nM
Papp (A−B) (MDCK-MDR1 cells): 3.03e-06 cm/s
Papp (B−A) (MDCK-MDR1 cells): 4.44e-06 cm/s
Efflux ratio (MDCK-MDR1 cells): 1.5
% remaining after a 60-min incubation (human liver microsomes): 66%
% remaining after a 60-min incubation (rat liver microsomes): 32%
Solubility Media (Media solubility): 116 µM (≈ 35.3 µg/mL)
Solubility pH 7.4 ([2]; room temperature overnight): <1 μM
Brain and plasma concentrations (C3-day) ([3]; 40, 80, 130 and 210 mg/kg/day): ≤ 1 µM

Cc1ccc(Nc2nc(-c3cccc(C#N)c3)cs2)nc1 [IND38]
EC50 [1]: 2290 nM

COc1ccc(-c2csc(Nc3ccc(C(F)(F)F)cn3)n2)cc1OC [IND43]
EC50 [1]: 2530 nM

COc1ccc(Nc2nc(-c3ccc(OC)c(OC)c3)cs2)nc1 [IND44]
% remaining after a 60-min incubation (mouse liver microsomes): 24%
t1/2 (mouse liver microsomes): 29 min
% remaining after a 60-min incubation (human liver microsomes): 48%
t1/2 (human liver microsomes): 58 min
% remaining after a 60-min incubation (rat liver microsomes): 39%
t1/2 (rat liver microsomes): 45 min
Solubility pH 7.4 ([2]; room temperature overnight): <1 μM
